Experimental data pooled from the literature.
Lines come from different studies, so protocols differ.
EGFR del746-750: Epidermal growth factor receptor (EGFR, Homo sapiens, UniProt P00533, del746-750)
EGFR L861Q: Epidermal growth factor receptor (EGFR, Homo sapiens, UniProt P00533, L861Q)
EGFR: Epidermal growth factor receptor (EGFR, Homo sapiens, UniProt P00533)
EGFR G719S: Epidermal growth factor receptor (EGFR, Homo sapiens, UniProt P00533, G719S)
EGFR A750P/del747-749: Epidermal growth factor receptor (EGFR, Homo sapiens, UniProt P00533, A750P/del747-749)
EGFR L858R/T790M: Epidermal growth factor receptor (EGFR, Homo sapiens, UniProt P00533, L858R/T790M)
EGFR L858R: Epidermal growth factor receptor (EGFR, Homo sapiens, UniProt P00533, L858R)
EGFR del752-759: Epidermal growth factor receptor (EGFR, Homo sapiens, UniProt P00533, del752-759)
EGFR T790M: Epidermal growth factor receptor (EGFR, Homo sapiens, UniProt P00533, T790M)

Compound	target	test	conditions	remaining binding
O=C(c1ccc(Nc2nccc(-c3cc4ccccc4s3)n2)cc1)N1CCC(N2CCCC2)CC1	EGFR del746-750	binding, competition with immobilised ligand	1 µM	100%
CNC(=O)c1ccc(Nc2ncc(C(F)(F)F)c(NCc3nccnc3N(C)S(C)(=O)=O)n2)cc1	EGFR L861Q	cell-free assay, competition with immobilised ligand	0.1 µM	100%
Cc1ccc(NC(=O)c2ccc(CN3CCN(C)CC3)cc2)cc1Nc1nccc(-c2cccnc2)n1	EGFR	cell-free assay, competition with immobilised ligand	10 µM	71%
N[C@H]1CCN(c2nccc(-c3cnn4ncccc34)n2)C1	EGFR G719S	binding	1 µM	93%
O=C(NCCCN1CCOCC1)c1ccc(Nc2ncc(Cl)c(-c3ccc(Cl)s3)n2)cc1	EGFR A750P/del747-749	binding, competition with immobilised ligand	1 µM	72%
F[C@@H]1CCN(c2nccc(-c3cnn4ncccc34)n2)C1	EGFR L858R/T790M	binding	1 µM	100%
COc1ccc2c(c1)O[C@H](c1ccc(OC)c(OC)c1)C[C@@H]2NC(=O)C1(c2ccc3c(c2)OC(F)(F)O3)CC1	EGFR L858R	cell-free assay, competition with immobilised ligand	1 µM	100%
O=C(Nc1c[nH]nc1C(=O)NC1CCNCC1)c1cc(F)cc(F)c1	EGFR L861Q	binding, competition with immobilised ligand	1 µM	100%
O=C(c1ccc(Nc2ncc(Cl)c(-c3ccc(Cl)s3)n2)cc1)N1CCC(N2CCCC2)CC1	EGFR del752-759	binding, competition with immobilised ligand	1 µM	96%
C[C@H]1CCN(c2nccc(-c3cnn4ncccc34)n2)C1	EGFR del746-750	binding	1 µM	71%
O=C(NC1CCC1)c1ccc2nc(-c3cccc(NS(=O)(=O)NCCN4CCCCC4)c3)cn2c1	Epidermal growth factor receptor (EGFR, Homo sapiens, UniProt P00533, del747-752/P753S)	cell-free assay, competition with immobilised ligand	10 µM	100%
C[C@H](NC(=O)c1cnc2n1[C@](C)(Cc1ccc(C#N)cc1)C(=O)N2c1cc(Cl)c(F)c(Cl)c1)C(=O)NC1(c2ccccn2)CC1	EGFR del752-759	cell-free assay, competition with immobilised ligand	1 µM	100%
COc1cnc(Nc2cccc(S(N)(=O)=O)c2)nc1N1CCN(c2ccccc2)CC1	EGFR A750P/del747-749	binding, competition with immobilised ligand	1 µM	100%
CCN1CCN(Cc2ccc(C(=O)Nc3ccc(C)c(Oc4ccc5c(c4)CC(=O)N5)c3)cc2C(F)(F)F)CC1	EGFR G719S	binding, competition with immobilised ligand	1 µM	80%
CC1CCCN1c1nccc(-c2cnn3ncccc23)n1 (stereo not drawn)	EGFR del752-759	binding	1 µM	100%
N#Cc1ccccc1CSc1nnc2c(n1)[nH]c1ccccc12	EGFR	binding, competition with immobilised ligand	10 µM	100%
O=C(NCC1CCOCC1)c1n[nH]cc1NC(=O)c1c(F)cccc1F	EGFR	binding, competition with immobilised ligand	1 µM	99%
c1cncc(-c2cccc(Nc3nccc(NC4CCCCC4)n3)c2)c1	EGFR A750P/del747-749	binding, competition with immobilised ligand	10 µM	36%

Compound	target	test	conditions	remaining binding
CN(CCCC(F)(F)F)c1nccc(-c2cnn3ncccc23)n1	EGFR del746-750	binding	1 µM	80%
Cc1cnc(Nc2ccc(C(=O)N3CCC(N4CCCC4)CC3)cc2)nc1-c1cc2ccccc2s1	EGFR L858R/T790M	binding, competition with immobilised ligand	1 µM	59%
O=C(Nc1cccnn1)N1CC(C/C=C/c2cncc(Oc3ccc(C(F)(F)F)cn3)n2)C1	EGFR G719S	cell-free assay, competition with immobilised ligand	1 µM	100%
O=C(c1ccc(Nc2ncc(Cl)c(-c3cc4ccccc4s3)n2)cc1)N1CCC(N2CCCC2)CC1	EGFR G719S	binding, competition with immobilised ligand	1 µM	98%
CN1CCN(c2ccc(Nc3nccc(-c4ccccc4)n3)cc2C(F)(F)F)CC1	Epidermal growth factor receptor (EGFR, Homo sapiens, UniProt P00533, G719C)	binding	10 µM	64%
O=C(Nc1ccc(Oc2ccc(F)cc2)cc1)N1CCc2ncccc2[C@H]1c1ccc(F)cc1	EGFR T790M	cell-free assay, competition with immobilised ligand	1 µM	87%
Cc1cnn2ncc(-c3ccnc(N(C)C)n3)c2c1	EGFR del746-750	binding	1 µM	100%
CCC(=N\O)/C(C)=C/c1ccc(F)cc1	EGFR T790M	cell-free assay, competition with immobilised ligand	1 µM	100%
CN1CCN(c2ccc(Nc3nccc(-c4cccc([N+](=O)[O-])c4)n3)cc2C(F)(F)F)CC1	EGFR L858R	binding	10 µM	72%
Cc1c(NC(=O)c2cc(C(N)=O)nc3cc(F)ccc23)c(C(F)(F)F)nn1Cc1ccc(C(C)(C)C)cc1	EGFR A750P/del747-749	cell-free assay, competition with immobilised ligand	1 µM	100%
O=C(NCCCN1CCOCC1)c1ccc(Nc2nccc(-c3cc4ccccc4s3)n2)cc1	EGFR G719S	binding, competition with immobilised ligand	1 µM	100%
NS(=O)(=O)c1cc(NC(=O)Cc2ccccc2)ccc1Oc1cccc(Cl)c1	EGFR G719S	cell-free assay, competition with immobilised ligand	1 µM	74%
CNC(=O)[C@@H]1CC[C@@H](n2c(-c3ccc4cnccc4c3)nc3ccc(C(=O)NCc4cccc(C(N)=O)c4)cc32)C1	EGFR L858R	binding, competition with immobilised ligand	1 µM	100%
Nc1ncc2c(n1)-c1c([nH]c3ccc(C#CC4CC4)cc13)CCCC2	EGFR G719S	binding, competition with immobilised ligand	1 µM	98%
COc1ncc2cc3ccccc3nc2c1C#N	EGFR G719S	cell-free assay, competition with immobilised ligand	5 µM	95%
COc1cnc(Nc2cccc(S(N)(=O)=O)c2)nc1N1CCN(c2ccccc2)C(=O)C1	EGFR T790M	binding, competition with immobilised ligand	1 µM	92%
c1cnn2ncc(-c3ccnc(N4CCC45COC5)n3)c2c1	EGFR	binding	1 µM	100%
CC(C)(C)c1ccc(-c2nc(CBr)nn2-c2cccc(O)c2)cc1	EGFR L858R	cell-free assay, competition with immobilised ligand	10 µM	78%
